Rev-erbA mod – modulators of Rev-erb alpha DNA binding, primary screen, biochemical, FITC-DNA, fluorescence polarization, uHTS; Nuclear receptor subfamily 1 group D member 1 (Homo sapiens), P20393; Rev-erbα–FITC-DNA binding, 90 min; activity, % at 10 µM; 0.79% of 370,000 active;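 active = activity above about 14%, limit read from the data; passing the limit was not always enough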;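 note: 0% = DMSO wells with 35 nM protein and 100% = DMSO wells with 750 nM protein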
Target sequence (P20393 whole entry, looked up): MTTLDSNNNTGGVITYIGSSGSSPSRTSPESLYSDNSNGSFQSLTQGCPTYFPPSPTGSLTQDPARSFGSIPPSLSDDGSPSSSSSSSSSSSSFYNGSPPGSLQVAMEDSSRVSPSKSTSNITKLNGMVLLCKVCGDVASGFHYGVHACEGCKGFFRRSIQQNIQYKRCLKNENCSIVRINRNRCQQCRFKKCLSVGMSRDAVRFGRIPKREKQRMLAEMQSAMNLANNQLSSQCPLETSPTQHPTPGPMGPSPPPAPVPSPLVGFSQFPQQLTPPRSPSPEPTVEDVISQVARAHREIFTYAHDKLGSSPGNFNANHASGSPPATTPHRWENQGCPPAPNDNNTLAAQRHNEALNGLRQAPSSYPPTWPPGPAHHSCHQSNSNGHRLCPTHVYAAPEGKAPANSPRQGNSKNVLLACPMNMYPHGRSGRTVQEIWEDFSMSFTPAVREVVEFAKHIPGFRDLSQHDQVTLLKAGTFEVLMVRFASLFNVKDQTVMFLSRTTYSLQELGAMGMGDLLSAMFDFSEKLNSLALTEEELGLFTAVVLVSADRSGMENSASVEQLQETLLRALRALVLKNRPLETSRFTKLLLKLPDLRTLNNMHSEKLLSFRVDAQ
PG9 binder – binders of HIV-1 gp120 antibody PG9, primary screen, biochemical, TR-FRET; inhibition, % at 6.7 µM; AID 624416, 2012; TR-FRET gp120-PG9 antibody binding; HIV-1 gp120 / PG9 antibody interaction; 0.43% of 360,000 active; in the data active = inhibition above about 8.5%
NR2E3 ag-1 – NR2E3 agonists in two-hybrid cells, primary screen, cell-based, luminescence, CHO-S, Gal4-NCOR/VP16-NR2E3. luciferase. inhibition of corepressor binding, % at 3.98 µM. 0.35% of 360,000 active. AID 602229, 2012;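 active = inhibition above the mean of all tested compounds plus 3 SD, cut at about 70% in these data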;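 note: 0% = DMSO with NR2E3 transfected cells and 100% = cells lacking NR2E3 construct; higher means lower luciferase signal from less NR2E3 corepressor binding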
NR2E3 ag-2 – inhibitors of NR2E3-RetCOR corepressor binding, primary screen, NR2E3 agonist project, biochemical, TR-FRET, GST-NR2E3, biotin-RetCOR. Photoreceptor-specific nuclear receptor (Homo sapiens), Q9Y5X4. 1536-well. inhibition of corepressor binding, % at 4.78 µM. 0.12% of 320,000 active;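 active = percent inhibition above the cutoff of mean plus 3 SD of all tested compounds, set per screening campaign, cut at about 20% in these data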;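 note: 0% = DMSO wells and 100% = biotin wells as full block of FRET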
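system = GST-tagged NR2E3 plus biotinylated RetCOR corepressor | input = 1.35 nM GST-NR2E3 | also added = 7 nM biotin-RetCOR | schedule = 5 h incubation at 4 °C | measured by = TR-FRET with europium anti-GST and streptavidin-D2, 340 nm excitation | read-out = percent loss of FRET ratio relative to control wells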
Numbers without * were called inactive; . = no result given. An excerpt weighted towards active compounds, which were near 1.5% of everything screened.

SMILES | Rev-erbA mod | PG9 binder | NR2E3 ag-1 | NR2E3 ag-2
CCOC(=O)c1c(N2C(=O)Nc3cc(Cl)c(Cl)cc3N2O)sc2c1CCCCC2 | . | . | 91.6* | 0.3
Cc1sccc1C1C(C#N)=C(N)SC(N)=C1C#N | . | . | . | 35.7*
COc1cc(/C=C2/SC(=S)NC2=O)ccc1OS(=O)(=O)c1ccc(C)cc1 | . | . | 76.7* | -2.7
O=C(NCc1ccc(C(=O)NC2CCCC2)cc1)c1cccc(Br)c1 | -4.8 | . | . | .
CC(C)(C)c1ccc(S(=O)(=O)NCC(=O)Nc2ccc(-c3nc4ccccc4s3)cc2)cc1 | 11.9 | 8.9* | -103.3 | 0.8
COc1ccc(-c2cc(-c3nnc(SCC(=O)Nc4nccs4)n3N)[nH]n2)cc1 | -11.8 | . | . | .
CC1Cc2cc(/C(O)=C3/C(=O)C(=O)N(CCN4CCOCC4)C3c3cccc(Cl)c3)ccc2O1 (stereo not given) | -6.1 | 11.2* | 5.7 | 11.4
COc1ccc(C2/C=C\CN(C(=O)Nc3ccc(C(F)(F)F)cc3)CC(=O)N2Cc2ccc(F)cc2)cc1 (stereo not given) | . | . | 82.3* | -3.5
CSc1ccc(CN(C)C(=O)c2cccc(S(=O)(=O)N3CCN(Cc4ccccc4)CC3)c2)cc1 | 12.5 | 1.1 | 70.5* | 2.0
COc1ccc(NC(=O)CSc2ncnc3scc(-c4ccc(C)cc4)c23)cc1OC | -0.7 | . | . | .
Cc1cc(C)cc(N(CC(=O)NC2CCC(C)CC2)S(=O)(=O)c2ccccc2)c1 (stereo not given) | -2.0 | . | . | .
COc1ccc(S(=O)(=O)Nc2ccc3cn[nH]c3c2)cc1C | -0.7 | -0.6 | -12.3 | 2.6
COC(=O)c1nn(-c2ccc(-c3ccccc3)cc2)cc1O | -5.2 | 2.5 | 77.8* | 0.8
CS(=O)(=O)N(CC(=O)Nc1ccccc1Sc1ccccc1)c1ccc(F)cc1 | 1.8 | 14.4* | -2.5 | -2.0
COc1ccc(-c2cc(C3CCN(c4ccc(C(C)=O)cc4[N+](=O)[O-])CC3)[nH]n2)cc1 | 2.8 | -2.2 | 72.8* | -0.5
COc1ccc(-n2c(=O)[nH]cc(C(=O)Nc3ccc4c(c3)OCCO4)c2=O)cc1OC | -1.4 | -1.8 | 8.1 | 0.1
O=C(CCC(=O)OCC(=O)c1ccc(-c2ccccc2)cc1)Nc1cccc(Cl)c1 | 4.6 | 9.0* | 6.2 | 1.6
CC(CCC(C)C(C)(C)C)[C@@H]1CC[C@H]2C3C[C@H](OS(O)(=S)=S)[C@H]4C[C@H](OS(O)(=S)=S)[C@@H](OS(O)(=S)=S)C[C@]4(C)[C@H]3CC[C@]12C (stereo not given in full) (tested in a mixture with another compound) | . | . | 74.9* | .
COc1cnc(-c2ccccn2)nc1Oc1ccccc1Cl | 1.3 | 0.0 | -0.2 | 1.2
Cc1oc2c(cc(NS(=O)(=O)c3ccc(C(C)C)cc3)c3ccccc32)c1C(=O)O | -3.8 | -3.3 | -2.0 | 1.7
CCCCNC(=O)C[C@H]1C[C@@]2(C(=O)OC)C(=C[C@H](C(C)(C)C)O[C@@H]2C)N(Cc2cccc3ccccc23)C1=O | 5.0 | . | . | .
O=C(O)c1cccc(-c2ccc(/C=N/Nc3ccc([N+](=O)[O-])cc3)o2)c1 | 5.4 | -3.0 | -44.9 | 0.4
CCN1CCN(C(=O)c2cc(-c3cccnc3)nc3ccc(Br)cc23)CC1 | 7.0 | 6.8 | -9.4 | 6.4
O=P(O)(O)OCC(O)CO (stereo not given) | -1.1 | . | . | .

High-throughput results as filed in PubChem.
